Assay results as given in ChEMBL document CHEMBL4049422, “Discovery of Novel Indazole Derivatives as Orally Available β3-Adrenergic Receptor Agonists Lacking Off-Target-Based Cardiovascular Side Effects” (J Med Chem, 2017).
Converted amounts (≈) assume the structure as drawn. The source made the active and inactive calls. No cut-off for these calls is given here.

Columns and labels:
[1] = Solubility of the compound at pH 6.8 buffer solution after 18 hrs by HPLC analysis; format: physicochemical
[2] = species: Homo sapiens; assay: Selectivity ratio of EC50 for recombinant human alpha1A adrenergic receptor to EC50 for recombinant human beta3 adrenergic receptor
[3] = Intrinsic clearance in Sprague-Dawley rat liver microsomes at 0.5 uM in presence of NADPH by LC-MS/MS analysis; format: ADME, microsome
Summary of the method: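 Pooled male Sprague-Dawley rat liver microsomes (0.5 mg/mL final) in 100 mM Tris-HCl pH 7.4 with NADPH-regenerating mix plus UDP-GA, test compound 0.5 µM, 20 min at 37 °C. Acetonitrile stop, LC-MS/MS. CLint,u is scaled with 44.8 mg protein/g liver and 40.0 g liver/kg, and corrected by fu from ultracentrifugation (160,000g, 16 h, 37 °C).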

[4] = Intrinsic clearance in human liver microsomes at 1 uM in presence of NADPH by LC-MS/MS analysis; format: ADME, microsome
Summary of the method: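 Pooled mixed-gender human liver microsomes (0.5 mg/mL) in 100 mM potassium phosphate pH 7.4 with NADPH-regenerating mix plus UDP-GA, test compound 1 µM, 15 min at 37 °C. Acetonitrile stop, LC-MS/MS. k from the remaining fraction. CLint,u is scaled with 48.8 mg protein/g liver and 25.7 g liver/kg, and corrected by fu from equilibrium dialysis (1 µM, 0.5 mg/mL, 6 h, 37 °C).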

[5] = molecular target: T1, Alpha-1A adrenergic receptor (Homo sapiens, UniProt P35348); assay: Intrinsic activity at recombinant human alpha1A adrenergic receptor expressed in HEK293 cells assessed as intercellular Ca mobilization by Fura-2AM dye-based fluorescence assay relative to norepinephrine; format: cell-based; conditions: read-out: Intrinsic activity
T1 sequence (P35348 whole entry): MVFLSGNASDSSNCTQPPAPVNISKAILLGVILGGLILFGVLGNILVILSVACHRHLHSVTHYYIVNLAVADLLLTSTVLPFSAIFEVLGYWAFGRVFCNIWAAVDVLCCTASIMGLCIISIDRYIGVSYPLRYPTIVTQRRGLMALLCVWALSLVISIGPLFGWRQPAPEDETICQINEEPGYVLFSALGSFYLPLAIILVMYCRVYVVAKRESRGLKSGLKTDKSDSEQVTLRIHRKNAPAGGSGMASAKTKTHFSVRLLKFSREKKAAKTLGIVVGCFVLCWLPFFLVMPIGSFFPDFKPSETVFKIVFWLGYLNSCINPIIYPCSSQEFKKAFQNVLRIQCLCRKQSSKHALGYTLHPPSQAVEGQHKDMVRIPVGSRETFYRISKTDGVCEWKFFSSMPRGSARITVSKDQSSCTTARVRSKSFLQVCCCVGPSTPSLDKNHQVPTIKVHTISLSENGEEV

[6] = AUC in Sprague-Dawley rat at 5 mg/kg, po by LC-MS/MS analysis; format: ADME, organism-based; conditions: in vivo
Summary of the method: (§1)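 Male Sprague-Dawley rats (n = 2 or 3) dosed orally at 5 mg/kg in saline or water (5 mL/kg). Blood taken from the subclavian vein at 0.5, 1, 2, 4, 6 and 8 h; plasma separated by centrifugation, stored at -20 °C, and drug levels measured by LC-MS/MS. Values are mean ± SD (n = 3) or the average of two experiments.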

[7] = Membrane permeability in MDCK cells at 50 uM after 60 mins by LC-MS/MS analysis; format: ADME, cell-based, Canis lupus familiaris; conditions: dog, read-out: permeability
[8] = Solubility of the compound at pH 1.2 buffer solution after 18 hrs by HPLC analysis; format: physicochemical
[9] = Cmax in Sprague-Dawley rat at 5 mg/kg, po by LC-MS/MS analysis; format: ADME, organism-based; design: dose 5 mg/kg, route oral; conditions: in vivo; summary of the method: as §1
[10] = molecular target: T1, Alpha-1A adrenergic receptor; assay: Agonist activity at recombinant human alpha1A adrenergic receptor expressed in HEK293 cells assessed as intercellular Ca mobilization by Fura-2AM dye-based fluorescence assay; format: cell-based
[11] = molecular target: T2, Beta-3 adrenergic receptor (Homo sapiens, UniProt P13945); assay: Intrinsic activity at recombinant human beta3 adrenergic receptor expressed in CHO cells assessed as accumulation of cyclic AMP after 30 mins relative to isoproterenol; format: cell-based
Target sequence in this assay (P13945 whole entry, looked up): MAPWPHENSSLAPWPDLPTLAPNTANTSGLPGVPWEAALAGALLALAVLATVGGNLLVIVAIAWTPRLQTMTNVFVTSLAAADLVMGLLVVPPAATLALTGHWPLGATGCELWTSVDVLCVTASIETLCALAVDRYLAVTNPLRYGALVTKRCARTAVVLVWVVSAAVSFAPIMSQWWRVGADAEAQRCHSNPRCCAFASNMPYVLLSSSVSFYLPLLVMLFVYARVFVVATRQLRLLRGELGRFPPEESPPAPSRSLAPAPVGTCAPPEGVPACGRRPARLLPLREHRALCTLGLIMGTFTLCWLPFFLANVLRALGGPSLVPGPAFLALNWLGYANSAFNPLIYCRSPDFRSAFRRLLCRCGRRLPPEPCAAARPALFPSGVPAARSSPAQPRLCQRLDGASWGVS

[12] = molecular target: T2, Beta-3 adrenergic receptor; assay: Agonist activity at recombinant human beta3 adrenergic receptor expressed in CHO cells assessed as accumulation of cyclic AMP after 30 mins; format: cell-based
Target sequence in this assay (P13945 whole entry): as the sequence (P13945 whole entry, looked up) above

[13] = molecular target: Adrenoceptor beta 3 (Callithrix jacchus) (UniProt F6XZF4); assay: Agonist activity at beta3 adrenergic receptor in marmoset urinary bladder smooth muscle strips assessed as induction of KCl-precontracted muscle relaxation treated every 20 mins
Chain of Adrenoceptor beta 3 (Callithrix jacchus) (F6XZF4 as listed by the source): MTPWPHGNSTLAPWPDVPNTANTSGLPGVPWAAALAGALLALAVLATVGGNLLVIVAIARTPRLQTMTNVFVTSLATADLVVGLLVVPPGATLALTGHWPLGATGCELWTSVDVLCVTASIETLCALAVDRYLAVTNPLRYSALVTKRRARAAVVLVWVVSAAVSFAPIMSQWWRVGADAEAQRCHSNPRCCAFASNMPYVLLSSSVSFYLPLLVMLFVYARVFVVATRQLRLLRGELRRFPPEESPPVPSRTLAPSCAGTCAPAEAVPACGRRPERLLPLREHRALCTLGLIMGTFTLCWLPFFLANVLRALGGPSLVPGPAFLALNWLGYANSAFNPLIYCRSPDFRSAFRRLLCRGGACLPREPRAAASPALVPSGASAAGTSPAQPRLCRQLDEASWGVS

[14] = molecular target: T3, Beta-1 adrenergic receptor (Homo sapiens, UniProt P08588); assay: Intrinsic activity at recombinant human beta1 adrenergic receptor assessed as accumulation of cyclic AMP after 30 mins relative to isoproterenol; conditions: 0.5 h
T3 sequence (P08588 whole entry): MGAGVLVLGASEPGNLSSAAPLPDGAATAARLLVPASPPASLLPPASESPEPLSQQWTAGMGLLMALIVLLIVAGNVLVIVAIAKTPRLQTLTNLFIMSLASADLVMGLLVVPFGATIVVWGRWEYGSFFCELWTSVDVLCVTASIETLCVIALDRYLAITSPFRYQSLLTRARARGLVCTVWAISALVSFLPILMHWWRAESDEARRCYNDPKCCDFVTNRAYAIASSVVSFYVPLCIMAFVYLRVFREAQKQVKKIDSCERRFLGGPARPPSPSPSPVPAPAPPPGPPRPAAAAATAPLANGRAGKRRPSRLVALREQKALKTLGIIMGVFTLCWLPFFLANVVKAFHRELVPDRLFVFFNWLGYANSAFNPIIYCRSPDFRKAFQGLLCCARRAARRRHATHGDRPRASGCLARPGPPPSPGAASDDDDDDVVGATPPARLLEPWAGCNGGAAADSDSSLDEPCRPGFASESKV

[15] = molecular target: T4, Beta-2 adrenergic receptor (Homo sapiens, UniProt P07550); assay: Agonist activity at recombinant human beta2 adrenergic receptor expressed in CHO cells assessed as accumulation of cyclic AMP after 30 mins; format: cell-based
T4 sequence (P07550 whole entry): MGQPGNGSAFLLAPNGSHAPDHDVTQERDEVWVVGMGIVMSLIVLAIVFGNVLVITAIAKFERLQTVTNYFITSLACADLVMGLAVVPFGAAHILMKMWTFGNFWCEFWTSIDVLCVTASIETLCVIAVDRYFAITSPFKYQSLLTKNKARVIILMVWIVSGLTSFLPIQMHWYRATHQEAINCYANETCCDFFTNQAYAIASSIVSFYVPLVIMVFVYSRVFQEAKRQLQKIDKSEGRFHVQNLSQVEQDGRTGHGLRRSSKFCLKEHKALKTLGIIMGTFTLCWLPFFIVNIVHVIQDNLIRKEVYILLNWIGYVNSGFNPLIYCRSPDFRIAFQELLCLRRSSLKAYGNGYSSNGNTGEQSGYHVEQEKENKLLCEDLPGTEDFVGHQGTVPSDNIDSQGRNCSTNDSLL

[16] = molecular target: T3, Beta-1 adrenergic receptor; assay: Agonist activity at recombinant human beta1 adrenergic receptor expressed in CHO cells assessed as accumulation of cyclic AMP after 30 mins; format: cell-based
[17] = molecular target: T4, Beta-2 adrenergic receptor; assay: Intrinsic activity at recombinant human beta2 adrenergic receptor assessed as accumulation of cyclic AMP after 30 mins relative to isoproterenol
[18] = Half life in Sprague-Dawley rat at 5 mg/kg, po by LC-MS/MS analysis; format: ADME, organism-based; conditions: in vivo; summary of the method: as §1
[19] = molecular target: CYP2D6 (Homo sapiens, UniProt P10635); assay: Inhibition of CYP2D6 (unknown origin) at 10 uM relative to control; format: ADME
Chain of CYP2D6 (P10635 whole entry): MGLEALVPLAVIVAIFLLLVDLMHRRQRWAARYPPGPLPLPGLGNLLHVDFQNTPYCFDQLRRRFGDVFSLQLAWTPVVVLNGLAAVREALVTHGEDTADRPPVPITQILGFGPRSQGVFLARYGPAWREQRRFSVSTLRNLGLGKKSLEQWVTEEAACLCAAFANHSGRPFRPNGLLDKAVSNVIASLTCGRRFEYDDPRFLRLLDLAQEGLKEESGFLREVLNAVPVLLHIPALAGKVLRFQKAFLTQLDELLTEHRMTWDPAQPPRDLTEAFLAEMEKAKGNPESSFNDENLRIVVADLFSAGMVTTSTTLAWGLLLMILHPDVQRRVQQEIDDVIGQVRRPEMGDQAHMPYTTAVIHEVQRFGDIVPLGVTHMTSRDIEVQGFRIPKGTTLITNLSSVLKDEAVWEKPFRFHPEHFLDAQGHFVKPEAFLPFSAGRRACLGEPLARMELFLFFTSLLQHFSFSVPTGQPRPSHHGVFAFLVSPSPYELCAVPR

[20] = tested on: Rattus norvegicus; assay: Cardiotoxicity in Sprague-Dawley rat assessed as increase in heart beat rate at 3 mg/kg, iv after 30 mins (reference value: 1.8 +/- 0.9%); format: toxicity, organism-based; conditions: in vivo, 0.5 h
[21] = tested on: Rattus norvegicus; assay: Cardiotoxicity in Sprague-Dawley rat assessed as decrease in mean blood pressure at 3 mg/kg, iv after 30 mins (reference value: 5.4 +/- 1.9%); format: toxicity, organism-based; design: scale not given: the % may be the effect or the level left; conditions: in vivo, 0.5 h
[22] = tested on: Rattus norvegicus; assay: Cardiotoxicity in Sprague-Dawley rat assessed as increase in mean blood pressure at 3 mg/kg, iv after 30 mins (reference value: 1 +/- 0.5%); format: toxicity, organism-based; conditions: in vivo, 0.5 h

Compound	Ratio EC50 [2]	CLint scaled at 0.5 µM [3] [mL/min/kg]	CLint scaled at 1 µM [4] [mL/min/kg]	Emax [5] [%]	EC50 [10] [nM]	Intrinsic activity [11] [%]	EC50 [12] [nM]	other results
Cc1n[nH]c2cc(OCCNC[C@H](O)c3cccc(NS(C)(=O)=O)c3)ccc12	10	103	< 10	71	–	–	–	solubility at 18 h [1]: 273 µM (≈ 110 µg/mL); AUC [6]: 542 ng·h/mL; Papp at 1 h, 50 µM [7]: 2.4 ×10⁻⁶ cm/s; solubility at 18 h [8]: 285 µM (≈ 115 µg/mL); Cmax [9]: 107 ng/mL
CCCS(=O)(=O)Nc1cccc([C@@H](O)CNCCOc2ccc3c(C)n[nH]c3c2)c1	25	–	–	84	163	79	6.5	–
CC(C)NCC(O)c1ccc(O)c(O)c1 (configuration not stated)	–	–	–	–	–	–	–	Activity [13]: Active
Cc1n[nH]c2cc(OCCNC[C@H](O)c3cccc(NS(=O)(=O)C4CC4)c3)ccc12	29	–	–	26	1250	72	43	–
Cc1n[nH]c2cc(OCCNC[C@H](O)c3cccc(NS(=O)(=O)c4ccccc4)c3)ccc12	> 2560	–	464	0	> 10000	85	3.9	Intrinsic activity [14]: 10%; solubility at 18 h [1]: 229 µM (≈ 107 µg/mL); EC50 [15]: > 10000 nM; EC50 [16]: > 10000 nM; Emax at 0.5 h [17]: 0%; Papp at 1 h, 50 µM [7]: 5.1 ×10⁻⁶ cm/s; solubility at 18 h [8]: 300 µM (≈ 140 µg/mL)
Nc1nc(CC(=O)Nc2ccc(CCNC[C@H](O)c3ccccc3)cc2)cs1 [MIRABEGRON]	–	–	–	–	–	–	–	inhibition at 10 µM [19]: 87%; Activity [20]: 10%; Activity [21]: 38.3%; Activity [22]: 3.5%

The next lines start with results.

Ratio EC50 [2]	CLint scaled at 0.5 µM [3] [mL/min/kg]	CLint scaled at 1 µM [4] [mL/min/kg]	Emax [5] [%]	EC50 [10] [nM]	Intrinsic activity [11] [%]	EC50 [12] [nM]	Compound	other results
> 32	–	–	0	> 10000	58	309	Cc1n[nH]c2cc(OCCNC[C@H](O)c3cccc(NS(=O)(=O)C4CCCC4)c3)ccc12	–
25	–	–	27	1760	90	70	Cc1n[nH]c2cc(OCCNC[C@H](O)c3cccc(NS(=O)(=O)C(C)C)c3)ccc12	–
> 151	641	463	4	–	–	–	CS(=O)(=O)Nc1cccc([C@@H](O)CNCCOc2ccc3c(C4CCC4)n[nH]c3c2)c1	–
61	113	42	31	–	–	–	CCc1n[nH]c2cc(OCCNC[C@H](O)c3cccc(NS(C)(=O)=O)c3)ccc12	–
> 769	211	193	9.1	–	–	–	CC(C)c1n[nH]c2cc(OCCNC[C@H](O)c3cccc(NS(C)(=O)=O)c3)ccc12	Intrinsic activity [14]: 11.9%; solubility at 18 h [1]: 267 µM (≈ 115 µg/mL); Emax at 0.5 h [17]: 5.6%; AUC [6]: 200 ng·h/mL; half-life [18]: 1.62 h; Papp at 1 h, 50 µM [7]: 4.1 ×10⁻⁶ cm/s; solubility at 18 h [8]: 295 µM (≈ 128 µg/mL); Cmax [9]: 45.2 ng/mL
